We go through four molecules from ChEMBL document CHEMBL1122268, “Mechanism of action of 2',5-difluoro-1-arabinosyluracil” (J Med Chem, 1983).

One test has as its target Lacticaseibacillus casei. The test is described as follows: Inhibition of dTMP synthetase in the absence of CH2-H4 folate Lactobacillus casei. Type of test: functional.
Test [1] has as its system Thymidylate synthase (Lactobacillus casei). The experiment in a line: Rate constant for the inactivation of DTMP synthetase in the presence of cofactor CH2-H4 folate.
In test [2] the test system is S49. The experiment in a line: Reduction of deoxy-Thymidinetriphosphate pool after 1 hour incubation in S-49 cells(2 X 10e 5) at a concentration of 16.5 uM. Type of test: functional, Mus musculus. The essentials: (§1)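 Mouse lymphoma S-49 suspension cultures at 2 × 10^5 cells/mL in DMEM with 10% heat-inactivated horse serum, 37 °C, exposed to 16.5 μM drug; dATP, dCTP, dGTP, dTTP pool sizes measured at 1 h (dTTP also 4 h), expressed as percent of original value.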

For another test, the system named is L5178Y. The test is described as follows: The growth inhibition of L5178Y cell line. Format: functional, cell-based. The settings on record: Mus musculus.
In test [3] the test system is S49. The experiment in a line: Reduction of deoxy-Thymidinetriphosphate pool after 4 hour incubation in S-49 cells(2 X 10e 5) at a concentration of 16.5 uM. Format: functional, Mus musculus. The gist of the method: as §1
In test [4] the test system is S49. The experiment in a line: The growth inhibition of S-49 mouse lymphoma cells. Type of test: functional, cell-based. The essentials: (§2)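 S-49 or thymidine kinase-deficient S-49/TK⁻ cells in 1 mL DMEM with 10% heat-inactivated horse serum plus inhibitor, 37 °C, 10% CO2, 72 h; cell density counted daily by Coulter counter; EC50 = concentration halving growth rate relative to untreated controls.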

For another test, the system named is P815. The test is described as follows: The growth inhibition of P815 cell line. Format: functional, cell-based. The note with it: Mus musculus.
For test [5], the system named is S49. The test is described as follows: Reduction of deoxy-[…] pool after 1 hour incubation in S-49 cells(2 X 10e 5) at a concentration of 16.5 uM. Format: functional, Mus musculus. The essentials:
as §1

Test [6] concerns S49. The experiment in a line: Reduction of deoxy-Cytidinetriphosphate pool after 1 hour incubation in S-49 cells(2 X 10e 5) at a concentration of 16.5 uM. Type of test: functional, Mus musculus. The gist of the method: as §1
The test system of test [7] is S49. The experiment in a line: Reduction of deoxy-Adenosinetriphosphate pool after 1 hour incubation in S-49 cells(2 X 10e 5) at a concentration of 16.5 uM. Format: functional, Mus musculus. The gist of the method:
as §1

For test [8], the system named is S49. The test is described as follows: The growth inhibition of thymidine kinase deficient S-49 cells. Format: functional, cell-based. The settings on record: Mus musculus. The gist of the method: as §2

The molecule `O=c1[nH]c(=O)n([C@@H]2O[C@H](COP(=O)(O)O)[C@@H](O)[C@@H]2F)cc1F` had a Ki on Lacticaseibacillus casei of 3.3 µM.

Regarding `O=c1[nH]c(=O)n([C@H]2O[C@@H](CO)[C@H](O)[C@H]2F)cc1F`, in test [1], the Rate constant came to 2.4 min⁻¹. In addition, the Decrease is 80% in the test on S49 [2], 40% in the test with S49 [3], less than 20% with S49 [5] and 90% in the test on S49 [7]. Moreover, the EC50 in the test on L5178Y was found to be 3.8 µM; with S49 [4], 3.3 µM; in the test with P815, 2.6 µM; in the test with S49 [8], 400 µM. Moreover, in the test with S49 [6], the Increase turned out to be 172%.

In the case of `O=c1ccn([C@H]2C[C@H](O)[C@@H](COP(=O)(O)O)O2)c(=O)[nH]1` [DEOXYURIDINE MONOPHOSPHATE], on Lacticaseibacillus casei, the inhibition constant (Ki) stood at 2.3 µM.

In turn, `O=c1[nH]c(=O)n([C@H]2C[C@H](O)[C@@H](COP(=O)(O)O)O2)cc1Cl` registered a Ki at Lacticaseibacillus casei of 0.19 µM.

For orientation: Ki means a measure of affinity in units of concentration, obtained from inhibition or displacement. Read a low Ki as tighter binding. As usually defined, the EC50 is the midpoint of the concentration-response curve. A lower EC50 goes with a more potent agent.
